In ChEMBL document CHEMBL4732178, “Dioxotriazine derivatives as a new class of P2X receptor antagonists: Identification of a lead and initial SAR studies” (Bioorg Med Chem Lett, 2021):

Columns and labels:
[1] = Microsomal stability in human liver microsomes assessed as parent compound remaining incubated for 30 mins in presence or absence of NADPH generating system; type: ADME, Microsome; conditions: read-out: Stabilty
Procedure, shortened: (§1)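 Compound incubated 30 min at 37 °C with human or rat liver microsomes (0.5 mg protein/mL), with or without NADPH-generating system; percent parent remaining reported.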

[2] = Microsomal stability in rat liver microsomes assessed as parent compound remaining incubated for 30 mins in presence or absence of NADPH generating system; type: ADME, Microsome; conditions: read-out: Stabilty; procedure, shortened: as §1
[3] = AUC in rat at 3 mg/kg, po; type: ADME, organism-based; design: dose 3 mg/kg; conditions: in vivo
[4] = Half life in rat at 1 mg/kg, iv or 3 mg/kg, po; type: ADME, organism-based; conditions: in vivo
[5] = Clearance in rat at 1 mg/kg, iv or 3 mg/kg, po; type: ADME, organism-based; conditions: in vivo
[6] = Cmax in rat at 3 mg/kg, po; type: ADME, organism-based; design: route oral, dose 3 mg/kg; conditions: in vivo
[7] = Oral bioavailability in rat at 3 mg/kg; type: ADME, organism-based; conditions: in vivo
[8] = Clearance in rat at 0.5 mg/kg, iv or 1 mg/kg, po; type: ADME, organism-based; conditions: in vivo
[9] = Oral bioavailability in rat or 1 mg/kg; type: ADME, organism-based; conditions: in vivo
[10] = Half life in rat at 0.5 mg/kg, iv or 1 mg/kg, po; type: ADME, organism-based; conditions: in vivo

Row | SMILES | remaining at 0.5 h [1] | remaining at 0.5 h [2] | other results
1 | CC(C)Oc1ccc(Nc2nc(=O)n(CCCC(=O)O)c(=O)n2Cc2ccc(Cl)cc2)cc1F | 106% | 103% | –
2 | CC(C)Oc1ccc(Nc2nc(=O)[nH]c(=O)n2Cc2ccc(Cl)cc2)cc1F | 78% | 54% | –
3 | COc1cc(C(C)C)c(Oc2cnc(NC(CO)CO)nc2N)cc1I | – | – | AUC [3]: 369 ng·h/mL; half-life [4]: 1.1 h; clearance [5]: 42 mL/min/kg; Cmax [6]: 118 ng/mL; bioavailability [7]: 30.3%
4 | CC(C)Oc1ccc(/N=c2\[nH]c(=O)n(CC(=O)O)c(=O)n2Cc2ccc(Cl)cc2)cc1Cl | – | – | clearance [8]: 1.7 mL/min/kg; bioavailability [9]: 71.2%; half-life [10]: 2.1 h
5 | CC(C)Oc1ccc(Nc2nc(=O)c(CC(=O)O)cn2Cc2ccc(Cl)cc2)cc1Cl | – | – | clearance [8]: 8.3 mL/min/kg; bioavailability [9]: 79.9%; half-life [10]: 1.8 h
6 | CCn1c(=O)nc(Nc2ccc(OC(C)C)c(F)c2)n(Cc2ccc(Cl)cc2)c1=O | 86% | 42% | –
7 | CNC(=O)CCn1c(=O)nc(Nc2ccc(OC(C)C)c(F)c2)n(Cc2ccc(Cl)cc2)c1=O | 86% | 30% | –
8 | CC(C)Oc1ccc(Nc2nc(=O)n(CC#N)c(=O)n2Cc2ccc(Cl)cc2)cc1F | 68% | 41% | –
9 | CCCn1c(=O)nc(Nc2ccc(OC(C)C)c(F)c2)n(Cc2ccc(Cl)cc2)c1=O | 36% | 35% | –
10 | CC(C)Oc1ccc(Nc2nc(=O)n(CCO)c(=O)n2Cc2ccc(Cl)cc2)cc1F | 92% | 60% | –
11 | CC(C)Oc1ccc(Nc2nc(=O)n(CCCO)c(=O)n2Cc2ccc(Cl)cc2)cc1F | 82% | 29% | –
12 | CC(C)Oc1ccc(Nc2nc(=O)n(C(C)C)c(=O)n2Cc2ccc(Cl)cc2)cc1 | – | – | clearance [8]: 23.9 mL/min/kg; bioavailability [9]: 25.2%
13 | CC(C)Oc1ccc(Nc2nc(=O)n(CCC(=O)O)c(=O)n2Cc2ccc(Cl)cc2)cc1Cl | – | – | clearance [8]: 0.5 mL/min/kg; bioavailability [9]: 43.2%; half-life [10]: 6 h
14 | CC(=O)NCCn1c(=O)nc(Nc2ccc(OC(C)C)c(F)c2)n(Cc2ccc(Cl)cc2)c1=O | 45% | 1% | –
15 | CC(C)Oc1ccc(Nc2nc(=O)n(CC(=O)O)c(=O)n2Cc2ccc(Cl)cc2)cc1F | 99% | 97% | –
16 | Cc1ccc(Cn2c(Nc3ccc(OC(C)C)c(Cl)c3)nc(=O)n(CCC(=O)O)c2=O)cc1 | – | – | AUC [3]: 14300 ng·h/mL; half-life [4]: 1.6 h; clearance [5]: 2.7 mL/min/kg; bioavailability [7]: 71.8%
17 | CC(C)Oc1ccc(Nc2nc(=O)n(CC(C)(C)C(=O)O)c(=O)n2Cc2ccc(Cl)cc2)cc1F | – | – | AUC [3]: 6990 ng·h/mL; half-life [4]: 9.6 h; clearance [5]: 3 mL/min/kg; Cmax [6]: 1260 ng/mL; bioavailability [7]: 47.3%
18 | CC(C)Oc1ccc(Nc2nc(=O)n(CCC(=O)O)c(=O)n2Cc2ccc(Cl)cc2)cc1F | 92% | 99% | –
19 | CC(C)Oc1ccc(Nc2nc(=O)n(C(C)C)c(=O)n2Cc2ccc(Cl)cc2)cc1F | 36% | 49% | –
20 | CC(C)Oc1ccc(Nc2nc(=O)n(CCC#N)c(=O)n2Cc2ccc(Cl)cc2)cc1F | 59% | 30% | –
21 | CC(C)Oc1ccc(Nc2nc(=O)n(CCC(N)=O)c(=O)n2Cc2ccc(Cl)cc2)cc1F | 94% | 61% | –
22 | CC(=O)NCCCn1c(=O)nc(Nc2ccc(OC(C)C)c(F)c2)n(Cc2ccc(Cl)cc2)c1=O | 47% | 15% | –
23 | CC(=O)n1c(=O)nc(Nc2ccc(OC(C)C)c(F)c2)n(Cc2ccc(Cl)cc2)c1=O | 0% | 2% | –
24 | CC(C)Oc1ccc(Nc2cc(=O)n(CCC(=O)O)c(=O)n2Cc2ccc(Cl)cc2)cc1Cl | – | – | clearance [8]: 2.1 mL/min/kg; bioavailability [9]: 61.5%; half-life [10]: 2.2 h
25 | CC(C)Oc1ccc(Nc2nc(=O)n(CCCCO)c(=O)n2Cc2ccc(Cl)cc2)cc1F | 59% | 36% | –
26 | CC(C)Oc1ccc(Nc2nc(=O)n(Cc3ccccc3)c(=O)n2Cc2ccc(Cl)cc2)cc1F | 21% | 1% | –
